MDM2 E3 inh = MDM2-luciferase reporter signal enhancers, primary screen, MDM2 E3 ligase inhibitor project, cell-based, luminescence, 1536-well | E3 ubiquitin-protein ligase Mdm2 (Homo sapiens), Q00987 | cell-based MDM2 ubiquitination luciferase reporter, 2 h; 0 = plate control, 100 = twice control, blank-subtracted | signal enhancement, % at 5 µM | 210,000 tested, 0.11% active | AID 1230, 2008;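 active = signal enhancement of 30% or more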;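 note: luminescence tracks abundance of the self-degrading MDM2-luciferase fusion protein; higher signal means inhibition of MDM2 E3 ligase activity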
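Test system: stable mammalian line carrying autodegrading MDM2–luciferase fusion reporter; quantity: 2000 cells in each well; times: 4 h cell settling then 2 h compound exposure, 37 °C; detection: luminescence with SteadyLite reagent, 15 min at room temperature; evaluation: percent signal gain over controls, blank-subtracted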
Calpain2 inh = inhibitors of pig calpain II, primary screen, biochemical, fluorogenic peptide substrate, 1536-well | purified calpain II, 30 min | inhibition, % at 16 µM | 220,000 tested, 0.37% active | AID 1236, 2008;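 active = inhibition above about 50%, limit read from the data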
Arbovirus anti = antivirals against arbovirus infection, primary screen, cell-based, full library, 10K replicate subset; arbovirus infection cell-based antiviral screen; inhibition, % at 10 µM; 200,000 tested, 0.37% active; AID 1251, 2008; in the data active = inhibition above about 30%
ROMK mod = ROMK potassium channel modulators, primary screen, cell-based, thallium flux, MLSMR library. AID 1918, 2009. Tet-inducible ROMK, thallium flux fluorescence; actives lie on both sides. ATP-sensitive inward rectifier potassium channel 1 (Homo sapiens), P48048. B-score at 10 µM. 130,000 tested, 2% active;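 active = signal ratio slope over the read window, or its plate-corrected B-score, at least 3 SD from the plate mean, either direction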;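 note: B-score of the F/F0 ratio slope over 7 to 12 s after thallium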
PKD1 kinase inh = inhibitors of human PKD1 kinase, biochemical, fluorescence polarization | Serine/threonine-protein kinase D1 (Homo sapiens), Q15139 | PKD1 kinase fluorescence polarization assay | inhibition, % (no concentration beside the values) | 200,000 tested, 0.056% active | AID 797, 2007; in the data active = inhibition above about 50%
Target sequence (Q15139 whole entry, looked up): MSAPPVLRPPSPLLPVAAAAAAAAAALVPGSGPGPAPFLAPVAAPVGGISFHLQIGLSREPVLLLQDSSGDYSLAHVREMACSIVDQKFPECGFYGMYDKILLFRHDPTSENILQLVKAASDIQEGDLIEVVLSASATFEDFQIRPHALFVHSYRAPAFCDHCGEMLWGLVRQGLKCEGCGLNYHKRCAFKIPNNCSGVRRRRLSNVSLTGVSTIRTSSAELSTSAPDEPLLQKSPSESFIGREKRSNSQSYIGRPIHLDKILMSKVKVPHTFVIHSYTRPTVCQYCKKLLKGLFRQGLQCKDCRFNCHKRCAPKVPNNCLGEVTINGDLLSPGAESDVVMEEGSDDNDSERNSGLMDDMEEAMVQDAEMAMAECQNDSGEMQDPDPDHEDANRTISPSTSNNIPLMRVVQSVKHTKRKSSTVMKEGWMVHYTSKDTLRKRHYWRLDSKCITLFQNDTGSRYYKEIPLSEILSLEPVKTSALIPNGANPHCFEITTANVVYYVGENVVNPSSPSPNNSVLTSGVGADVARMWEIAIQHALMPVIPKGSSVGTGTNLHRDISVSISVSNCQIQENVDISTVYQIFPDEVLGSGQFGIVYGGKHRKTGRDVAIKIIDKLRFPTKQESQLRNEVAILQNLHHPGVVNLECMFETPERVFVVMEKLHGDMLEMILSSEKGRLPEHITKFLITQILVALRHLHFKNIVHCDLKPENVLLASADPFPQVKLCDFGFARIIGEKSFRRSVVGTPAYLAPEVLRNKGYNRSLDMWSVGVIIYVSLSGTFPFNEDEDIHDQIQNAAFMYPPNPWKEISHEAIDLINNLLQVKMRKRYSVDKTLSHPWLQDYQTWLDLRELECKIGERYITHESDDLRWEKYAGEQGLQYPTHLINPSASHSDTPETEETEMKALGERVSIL
KCC2 mod = KCC2 cotransporter modulators, thallium flux, primary screen, cell-based, HEK293 KCC2, FluoZin-2 fluorescence, MLSMR | Solute carrier family 12 member 5 (Homo sapiens), Q9H2X9 | KCC2 cells, thallium flux FluoZin-2 fluorescence | B-score of Tl+ flux slope (higher = more flux/activation; lower = inhibition) at 10 µM | 190,000 tested, 2.2% active | AID 1456, 2008;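 active = thallium flux slope and its plate-corrected score both differing from the plate sample mean at a set confidence after two filtering rounds, in either direction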;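 note: slope of fluorescence scaled to starting intensity during 10 to 20 s after thallium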
KCC2 secondary = KCC2 modulators in sodium-free buffer, confirmation, cell-based, HEK293 KCC2, thallium flux, secondary assay. 3,700 tested, 15% active. FluoZin2 fluorescence; hits give high values. normalised thallium flux (F/F0 slope) at 10 µM. shares compounds with KCC2 mod;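 active = thallium flux slope above the same plate's solvent-only control mean plus 3 SD; inconclusive = the two replicate wells disagree; inactive = no significant difference from solvent-only control wells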
KCC2 bumet counter = thallium flux persisting under bumetanide in KCC2 cells, confirmation, counter-screen for KCC2 modulator project, cell-based, HEK293 KCC2, FluoZin2, secondary assay 3; shares compounds with KCC2 mod; HEK293-KCC2 + bumetanide/ouabain; hits give high values; normalized thallium flux at 10 µM; 3,700 tested, 49% active; AID 1714, 2009;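 active = thallium entry rate above the same plate's blocked-transporter control wells by more than 3 SD; inconclusive = the two repeat wells disagree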;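 note: raw slope of fluorescence over initial fluorescence between 10 and 20 s after thallium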
KCC2 sec2 = KCC2 modulators without ouabain present, confirmation, cell-based, HEK293 KCC2, thallium flux, FluoZin2, secondary assay 2; 3,700 tested, 23% active; thallium flux FluoZin2 fluorescence; actives lie on both sides; F/F0 rise rate, 10–20 s post-thallium; AID 1715, 2009; normalized thallium flux at 10 µM; shares compounds with KCC2 mod;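 active = thallium flux slope more than 3 SD above or below the plate's solvent-only control mean, mostly below; inconclusive = the two repeat wells disagreed; inactive = no significant shift from solvent-only controls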;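 note: raw slope with 0.1% DMSO as baseline and bumetanide as block control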
HEK293 Tl flux = thallium flux modulation in parental HEK cells, confirmation, counter-screen for KCC2 modulator project, cell-based, counterscreen 1. shares compounds with KCC2 mod. HEK293 parental cells, thallium flux FluoZin2, ouabain; baseline-ratio fluorescence slope, 10–20 s after thallium. thallium flux rate (normalised fluorescence) at 10 µM. 3,700 tested, 46% active. AID 1716, 2009;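 active = thallium flux rate significantly above the same plate's solvent-only control wells, beyond their mean plus 3 SD; inconclusive = the two replicate wells gave conflicting results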
KCC2 ouabain = KCC2 inhibitors and activators, ouabain retest, confirmation, HEK-KCC2 cells | HEK293-KCC2, thallium flux FluoZin2 fluorescence; bidirectional: low = inhibitor, high = activator | 3,700 tested, 48% active | AID 1717, 2009 | raw Tl+ flux slope (below DMSO = inhibition, above = activation) at 10 µM | shares compounds with KCC2 mod;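 active = thallium flux slope beyond 3 SD from same-plate DMSO control mean in most replicates, usually higher, sometimes lower; inconclusive = repeat tests gave conflicting results; inactive = no significant difference from controls in most replicates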;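 note: slope of initial-normalized fluorescence between seconds 10 and 20 after thallium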
HEK counter2 = native HEK Tl+ uptake effects, second counter-screen – HEK cells, counterscreen 2, counter-screen for KCC2 modulator project, confirmation; shares compounds with KCC2 mod; HEK293 parental, thallium flux FluoZin-2 fluorescence slope; thallium flux slope at 10 µM; 3,700 tested, 33% active;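 active = thallium flux slope above the same plate's solvent-control mean plus 3 SD in both duplicate wells; inconclusive = duplicate wells that disagreed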;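 note: run without ouabain in cells lacking the KCC2 cotransporter; slope of fluorescence scaled to its starting value between 10 and 20 s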
Numbers without * were called inactive; u = inconclusive; x = not tested or not shown. Only some compounds are listed: those with a hit (about 3.7% of all), similar ones and a draw of the others.

SMILES | MDM2 E3 inh | Calpain2 inh | Arbovirus anti | ROMK mod | PKD1 kinase inh | KCC2 mod | KCC2 secondary | KCC2 bumet counter | KCC2 sec2 | HEK293 Tl flux | KCC2 ouabain | HEK counter2
COc1ccc(N2C(=O)c3ccccc3S2(=O)=O)cc1 | 9 | 11 | x | 0.72 | x | 0.0008 | x | x | x | x | x | x
O=C(NNC(=O)c1ccc(-c2ccccc2)cc1)c1ccccc1 | -7 | -12 | 8 | x | 8 | -3.7* | 0.0071 | u | 0.028 | 0.0074 | 0.016 | u
O=C(NC(=S)Nc1cccc2ncccc12)c1cccs1 | -21 | -19 | 3 | -0.13 | 4 | 8.2* | u | 0.035* | 0.032 | 0.016* | 0.025* | 0.018*
O=C(N/N=C1\CCc2ccccc21)c1ccccc1O | -42 | 12 | -8 | x | -5 | 0.84 | x | x | x | x | x | x
CCOC(=O)/C(C#N)=C1/C=C(C)NC(c2ccccc2O)=N1 | -1 | -11 | 15 | -2.1 | -20 | -3.8* | 0.0071 | 0.0036 | 0.022* | 0.0053* | 0.013* | u
O=C(O)CSCC(=O)NCc1ccc(Cl)cc1Cl | -23 | 6 | 3 | -0.87 | 2 | 0.26 | x | x | x | x | x | x
CC(Sc1nc2cc([N+](=O)[O-])ccc2n1-c1ccc(F)cc1)C(=O)NCc1ccc2c(c1)OCO2 (stereo unspecified) | -6 | -40 | -5 | -0.52 | -15 | 10* | 0.0092 | 0.015* | 0.034 | 0.013* | 0.027 | 0.012*
O=C1NCC(O)=C1C=Nc1ccccc1O | -14 | 0 | x | 2.4 | x | 1.4 | x | x | x | x | x | x
O=C(CN(C(=O)CCC(=O)Nc1nccs1)C1CCCC1)NCc1ccc2c(c1)OCO2 | -7 | -9 | -4 | 0.39 | -8 | -0.84 | x | x | x | x | x | x
CCOc1ncccc1C(=O)OCC(=O)c1ccc[nH]1 | -10 | -36 | 4 | 0.26 | -7 | -4.1* | 0.01 | 0.0069 | 0.033 | 0.0043 | 0.021 | 0.012
O=C(COc1ccccc1)Nc1nnc(-c2ccc(Cl)s2)o1 | -6 | -90 | 4 | x | -11 | x | 0.014* | 0.022* | 0.031 | 0.012* | 0.025 | 0.012*
Cn1c(=O)c(=O)n(C)c2cc(S(=O)(=O)N3CCC(Cc4ccccc4)CC3)ccc21 | -16 | -126 | -13 | -0.062 | 2 | x | x | x | x | x | x | x
COc1cccc(CNc2cc(CSc3ccc(Cl)cc3)nc(C)n2)c1 | 4 | 31 | 4 | -1.1 | 2 | x | 0.0074 | 0.0032* | 0.03 | u | 0.018 | 0.0094
CC12CCC(C(=O)N/N=C/c3ccc(O)cc3O)(OC1=O)C2(C)C (stereo unspecified) | -8 | -5 | x | x | x | -0.29 | x | x | x | x | x | x
Cc1c(C=O)c(C=O)c(C)n1Cc1ccccc1 | -15 | 29 | 3 | x | -1 | x | x | x | x | x | x | x
O=C(COC(=O)/C=C/c1ccco1)NCCc1ccccc1 | -7 | -24 | 18 | -0.23 | -6 | -1.2 | x | x | x | x | x | x
O=C(CSc1nc(-c2ccc(F)cc2)nc2c1Cc1ccccc1O2)Nc1ccc(C(=O)O)cc1 | -4 | 79* | 32* | 0.81 | 9 | 3.3* | 0.0075 | 0.0074* | 0.036 | 0.013* | 0.024* | 0.012*
O=C(COc1ccccc1Br)NCCc1nc2ccccc2[nH]1 | -2 | 5 | 1 | -0.69 | -1 | -0.69 | x | x | x | x | x | x
O=[N+]([O-])c1cccc(-n2nnnc2CNCc2ccccc2)c1 | -6 | 8 | x | -0.031 | x | -0.046 | x | x | x | x | x | x
N#Cc1nc(-c2ccco2)oc1N1CCN(Cc2ccccc2)CC1 | -13 | x | 11 | -0.42 | -4 | x | 0.0081 | 0.006 | 0.026* | 0.0069 | 0.028* | 0.0098
Cc1noc(C)c1S(=O)(=O)Nc1ccc(C(=O)NC2CCCCCC2)cc1 | -11 | 13 | 3 | 0.56 | -6 | -4.2* | u | 0.0065 | 0.032 | 0.0079 | 0.022 | 0.011
COc1cc(OC)c(C2=NOC(C(=O)N3CCc4ccccc4C3)C2)cc1Cl (stereo unspecified) | -17 | -2 | 0 | x | -2 | -3.2* | 0.0057 | 0.0039 | 0.024* | 0.0074 | u | 0.0092
O=C1C(=O)N(Cc2ccccc2)C(=O)N1CCN1C(=O)c2ccccc2C1=O | -22 | -16 | 17 | -1.4 | 1 | -1.2 | x | x | x | x | x | x
COc1ccc(C)cc1N=Nc1ccc(O)c2ncccc12 | -37 | -64 | -16 | -0.018 | -3 | 21* | 0.0069 | 0.035* | 0.039* | 0.021* | 0.035* | 0.023*
Cn1c2ccccc2c(=O)c2c(=O)n(Cc3ccco3)c(-c3ccc(C(C)(C)C)cc3)nc21 | -3 | -21 | x | 0.18 | x | -0.34 | x | x | x | x | x | x
O=C(CSc1nc(-c2ccc(F)cc2)cs1)N1CCN(C(=O)c2ccco2)CC1 | -3 | -54 | 4 | x | -8 | -3.1* | 0.0074 | 0.0061 | 0.029 | 0.0061 | 0.015* | 0.009

Compound activity from PubChem BioAssay.
